From PubChem BioAssay
A selection: hits, their analogues and other compounds. The true share with any hit is near 3.1%.
Lipid droplet = modulators of hepatic lipid droplet formation; AML12 mouse hepatocytes, oleate lipid droplets, BODIPY imaging; 240,000 tested, 0.4% active; inhibition, % at 6.5 µM; AID 1656;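 active = lipid droplet intensity inhibited by at least 50%, with more than 500 cells counted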
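Material: mouse AML12 hepatocyte cell line, fixed after treatment; Timing: compound with oleate, overnight; Technique: high-content imaging of BODIPY-stained droplets and DAPI nuclei; Probe or stimulus: oleate, 100 µM final; Dosing: compound at 6.5 µM only.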
aDG glyco act = alpha-DG glycosylation activation. 360,000 tested, 0.22% active. AID 624168. activation, % at 10 µM. Pro5-aDG cells, alpha-DG glycosylation AlphaScreen (IIH6); 0% Pro5, 100% B10-LARGE cell signal;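 active = activation of at least 8% versus controls, or a plate z-score of at least 8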;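 also: Pro5 are CHO cells carrying HIG-tagged alpha-DG that lacks glycosylation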
MPTP inh = blocks calcium-induced mitochondrial swelling. inhibition, % at 10 µM. isolated mouse mitochondria, Ca2+ swelling absorbance, 30 min. 360,000 tested, 1.4% active;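 active = inhibition of 50% or more, scaled per plate between neutral and stimulator controls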;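 also: 0% = DMSO wells given calcium and 100% = 1 mM EGTA wells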
V-ATPase pHluor = yeast V-ATPase proton transport regulation by pHLuorin; S. cerevisiae, pHLuorin cytosolic pH fluorescence; response, % at 10 µM; 350,000 tested, 0.37% active; in the data active = response mostly above about 7.3%, no sharp cut-off; inactive = mostly below about 5.4%; also: actives read high
ADAM17 inh = ADAM17 inhibition, QFRET primary screen. P78536. recombinant ADAM17, EDANS/DABCYL FRET peptide cleavage. inhibition, % at 6.95 µM. 370,000 tested, 0.83% active. AID 720648;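 active = inhibition above the mean of compounds lying between control limits plus 3 SD, set per campaign, cut at about 8.5% in these data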;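 also: 0% = DMSO-only wells as the low control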
ADAM10 inh = inhibitors of human ADAM10; O14672; recombinant ADAM10, EDANS/DABCYL FRET peptide cleavage, 3 h; inhibition, % at 7 µM; 370,000 tested, 0.62% active; AID 720582;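 active = inhibition above a per-campaign cutoff equal to the mean of compounds falling between control-based bounds plus 3 SD, cut at about 20% in these data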;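 also: 0% = DMSO wells while the 100% control is not disclosed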
Target sequence (O14672 214-748 limits assumed): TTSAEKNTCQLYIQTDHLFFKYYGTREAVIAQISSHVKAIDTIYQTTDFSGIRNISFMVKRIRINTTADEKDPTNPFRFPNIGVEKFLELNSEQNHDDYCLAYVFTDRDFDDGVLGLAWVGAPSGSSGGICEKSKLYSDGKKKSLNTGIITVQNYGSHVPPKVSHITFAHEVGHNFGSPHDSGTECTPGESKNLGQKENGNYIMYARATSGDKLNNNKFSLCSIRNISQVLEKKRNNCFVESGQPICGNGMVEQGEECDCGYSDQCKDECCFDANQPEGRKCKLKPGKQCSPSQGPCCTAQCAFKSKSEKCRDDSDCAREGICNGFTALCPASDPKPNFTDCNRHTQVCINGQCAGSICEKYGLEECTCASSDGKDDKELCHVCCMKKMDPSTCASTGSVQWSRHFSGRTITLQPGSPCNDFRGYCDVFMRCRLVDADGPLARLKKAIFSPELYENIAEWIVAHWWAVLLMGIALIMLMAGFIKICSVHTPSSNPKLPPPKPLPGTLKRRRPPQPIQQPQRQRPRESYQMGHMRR
V-ATPase pH SP = regulators of yeast V-ATPase proton transport. shares compounds with V-ATPase pHluor. S. cerevisiae pHLuorin cytosolic pH. response, % at 10 µM. 980 tested, 2% active. AID 602197; in the data active = response above about 24%;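 also: plate controls were vehicle wells for no effect and positive control wells for full effect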
* = called active by the depositor; . = no result shown.

SMILES | Lipid droplet | aDG glyco act | MPTP inh | V-ATPase pHluor | ADAM17 inh | ADAM10 inh | V-ATPase pH SP
O=C(CCn1nnc(-c2cccs2)n1)N1CCCC1 | . | . | . | . | 1 | -3 | .
N/C(=N\OC(=O)c1ccc([N+](=O)[O-])cc1)c1cccnc1 | 1 | 0 | 1 | -2 | -3 | -7 | .
CN1C(=O)N(C)C2(c3ccccc3)Nn3c(s/c(=C/c4ccccc4)c3=O)=NC12c1ccccc1 (stereo unspecified) | -47 | 0 | 8 | 23* | -4 | -9 | 0
Cc1cc(C)n(-c2nc(NCCN(C)C)c3c4c(sc3n2)CCCC4)n1 | 33 | 0 | -2 | -6 | -3 | -11 | .
CCN1CCCCC(NC(=O)c2ccc(F)c(F)c2)C1=O (stereo unspecified) | . | . | . | . | 1 | 3 | .
Cc1ccc(C(=O)CCC(=O)NC2=NCCS2)cc1 | . | 0 | -2 | 2 | 0 | -3 | -2
O=C(CSc1cc(Cl)ccc1Cl)N/N=C/c1ccc[nH]1 | . | . | . | . | -1 | 1 | .
O=C(N/N=C/c1c(O)ccc2ccccc12)c1cccnc1 | -4 | 1 | 1 | -2 | -2 | -9 | .
CCOC(=O)Cn1c2ccccc2c2nc3ccccc3nc21 | 0 | 0 | 1 | -4 | -5 | -19 | -53
COC(=O)c1cc(-c2ccc(C)c3ccccc23)c(=O)n2c1CCC2 | . | . | . | . | -7 | -40 | .
COC1=C[C@H](C(=O)NCc2ccc(Cl)cc2)C(C)C(c2ccccc2)CC1=O (stereo partly specified) | . | . | . | . | 4 | 6 | .
CN(CCO)c1cccc2c1S(=O)(=O)N(Cc1cn(Cc3ccc(F)cc3)nn1)Cc1ccccc1O2 | . | . | . | . | 0 | 3 | .
Oc1c(C=C2N=c3ccccc3=N2)sc(=S)n1-c1ccc(F)cc1 | 9 | 0 | 16 | 1 | -3 | -5 | .
CC(C)(C)c1csc(NC(=O)c2ccc(Cl)s2)n1 | 11 | 0 | 4 | 4 | 1 | 5 | .
C#CCOCCOCCOCCNc1nc(N2CCN(C(=O)[C@H](CCC(=O)O)n3cc(CN)nn3)CC2)nc(N2CCN(C(=O)[C@H](CCCCN)n3cc([C@@H](N)CC(N)=O)nn3)CC2)n1 | . | 0 | 0 | 7.9* | -3 | -10 | -2
O=C(O)C1CC=CCC1C(=O)NNc1c(Cl)cc(Cl)cc1Cl (stereo unspecified) | 4 | 0 | -1 | 12* | 0 | 6 | 1
CCN1CCc2c(sc(NC(=O)c3ccc(S(=O)(=O)N4CCOCC4)cc3)c2C(=O)OC)C1 | . | 0 | -2 | 2 | -5 | 4 | .
COC(=O)C1CN(Cc2ccc(OC)cc2)CCS(=O)(=O)N1Cc1cn(Cc2ccc(F)cc2)nn1 (stereo unspecified) | . | . | . | . | -3 | -3 | .
Cc1ccc(C2CCC3(CCC(=O)N3CCOC(=O)Nc3ccc(Br)cc3)CC2)cc1 (stereo unspecified) | . | . | . | . | 0 | 1 | .
O=C(O)c1ccc(NC(=S)NC(=O)c2cccc(COc3ccccc3)c2)cc1 | -4 | 0 | -2 | -1 | 0 | 7 | .
CN(C(=O)c1ccc(NC(=O)Cc2ccc(NC(=O)C3CCCN(C(=O)C4CCCC4)C3)cc2)cc1)C1CC1 (stereo unspecified) | . | 0 | 0 | 20* | 4 | -11 | -6
C=CCN1C/C(=C/c2ccccc2)N2C(=O)CC(c3ccccc3)N=C12 (stereo unspecified) | . | . | . | . | 3 | -4 | .
O=C(Cc1ccc2c(c1)OCCO2)N1CCN(S(=O)(=O)c2ccccc2C(F)(F)F)CC1 | 10 | 0 | 0 | 12* | -1 | -5 | 1
CCCN(CC1CC1)C(=O)c1ccc(CNC(=O)c2cccc(Br)c2)cc1 | . | . | . | . | 0 | -2 | .
CCOC(=O)C(=O)N=Nc1c(O)[nH]c2ccccc12 | 15 | 0 | -4 | -2 | -1 | 2 | 1
SMILES | Lipid droplet | aDG glyco act | MPTP inh | V-ATPase pHluor | ADAM17 inh | ADAM10 inh | V-ATPase pH SP
COc1ccc(N(CC(=O)N2CCN(c3ccc(Cl)cc3)CC2)S(=O)(=O)c2c(C)n[nH]c2C)cc1 | 11 | 0 | -1 | 7.4* | 6 | 5 | -1
COc1ccccc1N(C)S(=O)(=O)c1ccc(C(=O)OCC(=O)Nc2ccc(C(N)=O)cc2)cc1 | . | 0 | 0 | 0 | 4 | -10 | .
CCOC(=O)c1c(C)c(-c2ccccc2)n(CC(=O)NCCCN(CC)CC)c1C | -28 | 0 | 0 | 15* | 2 | -3 | 0
C[C@H]1[C@H](NC(=O)c2ccc(Cl)c(C(F)(F)F)c2)CC[C@@]23CCCN2C(=O)CCC[C@@H]13 | . | . | . | . | 0 | 0 | .
CC(C(=O)O)c1ccc(-c2ccccc2)c(F)c1 (stereo unspecified) | -4 | 0 | 0 | 0 | -4 | 2 | .
COC(=O)[C@H]1C[C@@]2(N3CCCC3)c3ccccc3N[C@H]2N1S(=O)(=O)c1ccc([N+](=O)[O-])cc1 | . | . | . | . | 0 | -1 | .
CC(C)c1ccc(C(=O)OCC(=O)Nc2cccc(S(=O)(=O)NC3=NCCC3)c2)cc1 | . | 0 | 0 | 7.2* | 5 | 10 | 1
COc1ccc(C(=O)Nc2ccc3c(c2)C(=O)c2ccccc2C3=O)cc1OC | -4 | 1 | -2 | -1 | -1 | -3 | .
Nc1nnc(SCC(=O)Nc2ccc(N3CCOCC3)c(Cl)c2)s1 | 10 | 0 | -2 | 7.4* | -5 | -10 | -1
O=C(O)CC(CNS(=O)(=O)c1ccccc1)c1ccccc1 (stereo unspecified) | 13 | 0 | -1 | 7.1* | 0 | -7 | -2
CCn1cc(CN2CCCC(CO)(Cc3cccc(Cl)c3)C2)cn1 (stereo unspecified) | -9 | 0 | 3 | 13* | -6 | 1 | 1
COc1cccc(-c2ccc(CC[C@H]3O[C@H]4CC[C@@H](CO)O[C@H]4C[C@H]3NS(C)(=O)=O)cc2)c1 | . | . | . | . | 3 | 12 | .
O=C(NNC(=S)NC(=O)c1ccccc1)c1cccc([N+](=O)[O-])c1 | . | 0 | 1 | -2 | -3 | 7 | .
NS(=O)(=O)c1ccc(CCNS(=O)(=O)c2ccc3c(c2)NC(=O)CO3)cc1 | 8 | 0 | -1 | 9.4* | 0 | -6 | 2
CCn1c(SCC(=O)NC2CCCC2)nnc1-c1c[nH]c2ccccc12 | -26 | 0 | -2 | 13* | -2 | -7 | 2
CC1CCN(C(=S)SCc2nc(N)nc(Nc3ccccc3)n2)CC1 | 6 | 0 | 9 | -3 | 1 | 1 | .
Nc1[nH]c(C(=O)c2ccccc2)c(-c2ccc(Br)cc2)c1C(=O)NCCCN1CCOCC1 | . | . | . | . | -7 | -15 | .
Cc1noc(NS(=O)(=O)c2ccc(NC(=O)/C=C/c3ccccc3)cc2)c1C | . | 0 | 2 | 13* | -1 | 3 | 4
CCN(CC)C(=O)CC[C@H]1CC[C@]2(CCCN(Cc3cccs3)C2)O1 | . | . | . | . | -1 | 0 | .
COc1ccc(CCNC(=O)Nc2cccc([N+](=O)[O-])c2)cc1OC | -3 | 0 | 0 | 3 | 3 | 6 | .
COC(=O)C[C@@H]1CC[C@@H]2[C@@H](COc3ccc(NC(=O)c4ccc(F)cc4)cc3C(=O)N2C)O1 | . | . | . | . | -3 | -5 | .
